These results are taken from ChEMBL document CHEMBL1125107, “Cephalosporin 3'-quinolone esters with a dual mode of action” (J Med Chem, 1990).

Structures are written as SMILES. Converted amounts (≈) assume the structure as drawn. Where only a bound is given, the exact number is not on record here.

Usually MIC stands for the least concentration at which growth counts as inhibited.

One experiment concerns Proteus vulgaris. In words: Evaluated for the minimum inhibitory concentration against Proteus vulgaris 1028 BC (Class Ic beta-lactamase overproducer. In kind it is functional. Put shortly: (§1)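 MIC by serial 2-fold dilution in Mueller-Hinton broth; results given as minimum inhibitory concentrations (nmol/mL).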
In the case of `CCn1cc(C(=O)OCC2=C(C(=O)O)N3C(=O)[C@@H](NC(=O)COc4ccccc4)C3SC2)c(=O)c2cc(F)c(N3CCCC3)cc21` (some centres not stated), the lowest concentration to inhibit growth (MIC) was 32 µg/mL (≈ 49.2 µM).
Still for that read-out and setting: for `CCn1cc(C(=O)OCC2=C(C(=O)O)N3C(=O)[C@@H](NC(=O)/C(=N/OC)c4csc(N)n4)C3SC2)c(=O)c2cc(F)c(N3CCSCC3)cc21` (some centres not stated) the value was 2 µg/mL (≈ 2.73 µM); for `O=C(O)c1cn(-c2ccc(F)cc2)c2cc3c(cc2c1=O)OCO3`, 0.5 µg/mL (≈ 1.53 µM).

The subject of a further experiment is Escherichia coli. The experiment in a line: Evaluated for in Vitro activity against Escherichia coli DC-O. The experiment is classed as functional. Put shortly:
as §1
Regarding `CO/N=C(/C(=O)N[C@@H]1C(=O)N2C(C(=O)O)=C(CO)CSC12)c1csc(N)n1` (some centres not stated), the MIC amounted to 0.597 µM (≈ 0.247 µg/mL).

For another experiment, the system named is Escherichia coli. The experiment in a line: Evaluated for the minimum inhibitory concentration against Escherichia coli TEM-1. In kind it is functional. Put shortly:
(§2)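 Serial 2-fold broth dilution in Mueller-Hinton broth, run by standard methodology; read-out is the minimum inhibitory concentration (MIC).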
`CCn1cc(C(=O)O)c(=O)c2ccc(C)nc21` [NALIDIXIC ACID] registered an MIC of 4 µg/mL (≈ 17.2 µM).

The test system of the next experiment is Streptococcus pneumoniae. In words: Evaluated for in Vitro activity against Streptococcus pneumoniae 6301. In kind it is functional. Put shortly: as §1
For `CO/N=C(/C(=O)N[C@@H]1C(=O)N2C(C(=O)O)=C(CO)CSC12)c1csc(N)n1` (some centres not stated), inhibition of growth (MIC) required 0.0746 µM (≈ 0.0308 µg/mL).

A further experiment has as its system Micrococcus luteus. In words: Evaluated for in Vitro activity against Micrococcus luteus PCI. In kind it is functional. Put shortly: as §1
For `CO/N=C(/C(=O)N[C@@H]1C(=O)N2C(C(=O)O)=C(CO)CSC12)c1csc(N)n1` (some centres not stated), the MIC came to 0.597 µM (≈ 0.247 µg/mL).

A further experiment has as its system Staphylococcus aureus. In words: Minimum inhibitory concentration against Staphylococcus aureus 95 (Methicillin-resistant, high-level beta-lactamase producer). The experiment is classed as functional. Put shortly: as §2
`CCn1cc(C(=O)O)c(=O)c2ccc(C)nc21` [NALIDIXIC ACID] showed an MIC of 8 µg/mL (≈ 34.4 µM).
Same read-out and setting: for `CCn1cc(C(=O)OCC2=C(C(=O)O)N3C(=O)[C@@H](NC(=O)COc4ccccc4)C3SC2)c(=O)c2cc(F)c(N3CCCC3)cc21` (some centres not stated) the value was 0.5 µg/mL (≈ 0.768 µM); for `CCn1cc(C(=O)OCC2=C(C(=O)O)N3C(=O)[C@@H](NC(=O)/C(=N/OC)c4csc(N)n4)C3SC2)c(=O)c2cc(F)c(N3CCSCC3)cc21` (some centres not stated), 0.5 µg/mL (≈ 0.683 µM); for `O=C(O)c1cn(-c2ccc(F)cc2)c2cc3c(cc2c1=O)OCO3`, 1 µg/mL (≈ 3.06 µM).

The next experiment has as its system Pseudomonas aeruginosa. The experiment in a line: Evaluated for the minimum inhibitory concentration against Pseudomonas aeruginosa 18S/H (Class Id beta-lactamase overproducer). In kind it is functional. Put shortly:
as §1
In turn, `CCn1cc(C(=O)O)c(=O)c2ccc(C)nc21` [NALIDIXIC ACID] gave an MIC of 32 µg/mL (≈ 138 µM).
`CCn1cc(C(=O)OCC2=C(C(=O)O)N3C(=O)[C@@H](NC(=O)COc4ccccc4)C3SC2)c(=O)c2cc(F)c(N3CCCC3)cc21` (some centres not stated) registered an MIC of 32 µg/mL (≈ 49.2 µM).
With `CCn1cc(C(=O)OCC2=C(C(=O)O)N3C(=O)[C@@H](NC(=O)/C(=N/OC)c4csc(N)n4)C3SC2)c(=O)c2cc(F)c(N3CCSCC3)cc21` (some centres not stated), 8 µg/mL (≈ 10.9 µM) was the least that counted as inhibitory (MIC). This MIC is about 4-fold lower than that of the compound before.
Same read-out and setting: with `O=C(O)c1cn(-c2ccc(F)cc2)c2cc3c(cc2c1=O)OCO3` the figure was 0.5 µg/mL (≈ 1.53 µM).

A further experiment deals with Streptococcus pyogenes. The experiment in a line: Minimum inhibitory concentration against Streptococcus pyogenes 4. In kind it is functional. Put shortly: (§3)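 Broth MIC determination: serial 2-fold dilutions in Mueller-Hinton broth by standard methodology; the lowest concentration inhibiting growth is reported as the MIC, in nmol/mL.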
`CCn1cc(C(=O)O)c(=O)c2ccc(C)nc21` [NALIDIXIC ACID] showed an MIC of 128 µg/mL (≈ 551 µM).
Turning to `CCn1cc(C(=O)OCC2=C(C(=O)O)N3C(=O)[C@@H](NC(=O)/C(=N/OC)c4csc(N)n4)C3SC2)c(=O)c2cc(F)c(N3CCSCC3)cc21` (some centres not stated), the MIC is less than 0.008 µg/mL.
`O=C(O)c1cn(-c2ccc(F)cc2)c2cc3c(cc2c1=O)OCO3`: the MIC was more than 128 µg/mL.

A further experiment relates to Streptococcus pneumoniae. In words: Minimum inhibitory concentration against Streptococcus pneumoniae 6301. The experiment is classed as functional. Put shortly: as §3
`CCn1cc(C(=O)O)c(=O)c2ccc(C)nc21` [NALIDIXIC ACID] returned an MIC of 128 µg/mL (≈ 551 µM).
`CCn1cc(C(=O)OCC2=C(C(=O)O)N3C(=O)[C@@H](NC(=O)COc4ccccc4)C3SC2)c(=O)c2cc(F)c(N3CCCC3)cc21` (some centres not stated): the MIC was less than 0.008 µg/mL.
The same measure, in the same setting: for `CCn1cc(C(=O)OCC2=C(C(=O)O)N3C(=O)[C@@H](NC(=O)/C(=N/OC)c4csc(N)n4)C3SC2)c(=O)c2cc(F)c(N3CCSCC3)cc21` (some centres not stated) the value was 0.016 µg/mL (≈ 0.0219 µM); for `O=C(O)c1cn(-c2ccc(F)cc2)c2cc3c(cc2c1=O)OCO3`, 64 µg/mL (≈ 196 µM).

The next experiment deals with Pseudomonas aeruginosa. In words: Minimum inhibitory concentration against Pseudomonas aeruginosa ATCC 27853. The experiment is classed as functional. Put shortly:
as §3
Regarding `CCn1cc(C(=O)O)c(=O)c2ccc(C)nc21` [NALIDIXIC ACID], 128 µg/mL (≈ 551 µM) was the least that counted as inhibitory (MIC).
Same read-out and setting: with `CCn1cc(C(=O)OCC2=C(C(=O)O)N3C(=O)[C@@H](NC(=O)COc4ccccc4)C3SC2)c(=O)c2cc(F)c(N3CCCC3)cc21` (some centres not stated) the figure was more than 128 µg/mL.
Still for that read-out and setting: for `CCn1cc(C(=O)OCC2=C(C(=O)O)N3C(=O)[C@@H](NC(=O)/C(=N/OC)c4csc(N)n4)C3SC2)c(=O)c2cc(F)c(N3CCSCC3)cc21` (some centres not stated) the value was 128 µg/mL (≈ 175 µM).

A further experiment concerns Proteus vulgaris. In words: Minimum inhibitory concentration against Proteus vulgaris 1028 BC (Class Ic beta-lactamase overproducer). The experiment is classed as functional. Put shortly:
as §3
The compound `CCn1cc(C(=O)O)c(=O)c2ccc(C)nc21` [NALIDIXIC ACID] came in with an MIC of 2 µg/mL (≈ 8.61 µM).

The next experiment deals with Escherichia coli. The experiment in a line: Evaluated for the minimum inhibitory concentration against Escherichia coli UB 1005. The experiment is classed as functional. Put shortly:
as §1
Compound `CCn1cc(C(=O)OCC2=C(C(=O)O)N3C(=O)[C@@H](NC(=O)/C(=N/OC)c4csc(N)n4)C3SC2)c(=O)c2cc(F)c(N3CCSCC3)cc21` (some centres not stated) gave an MIC of 1 µg/mL (≈ 1.37 µM).
